According to ChEMBL document CHEMBL3045617, “Synthesis and antiviral activities of cyanoacrylate derivatives containing an alpha-aminophosphonate moiety” (J Agric Food Chem, 2008):
Converted amounts (≈) assume the structure as drawn.

Columns and labels:
[1] = system: Tobacco mosaic virus; assay: Antiviral activity against Tobacco mosaic virus (TMV) pre-treated with 500 ug/mL compound for 30 min followed by inoculation on left side of Nicotiana tabacum leaves assessed as virus inactivation effect measured 3 to 4 days post viral infection; type: functional
Summary of the method: (§1)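 Purified TMV is mixed with an equal volume of compound solution for 30 min. The mixture is rub-inoculated on the left half of N. tabacum leaves, and a solvent–virus mixture on the right half serves as control. Local lesions are recorded 3-4 days after inoculation. Inhibition % = (control − treated average lesions)/control × 100. Three repetitions. EC50 is derived from tests at several concentrations.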

[2] = system: Tobacco mosaic virus; assay: Antiviral activity against Tobacco mosaic virus (TMV) pre-treated with 30.7 ug/mL compound for 30 min followed by inoculation on left side of Nicotiana tabacum leaves assessed as virus inactivation effect measured 3 to 4 days post viral infection; type: functional; summary of the method: as §1
[3] = system: Tobacco mosaic virus; assay: Antiviral activity against Tobacco mosaic virus (TMV) pre-treated with 125 ug/mL compound for 30 min followed by inoculation on left side of Nicotiana tabacum leaves assessed as virus inactivation effect measured 3 to 4 days post viral infection; type: functional; summary of the method: as §1
[4] = system: Tobacco mosaic virus; assay: Antiviral activity against Tobacco mosaic virus (TMV) pre-treated with 62.5 ug/mL compound for 30 min followed by inoculation on left side of Nicotiana tabacum leaves assessed as virus inactivation effect measured 3 to 4 days post viral infection; type: functional; summary of the method: as §1
[5] = system: Tobacco mosaic virus; assay: Antiviral activity against Tobacco mosaic virus (TMV) pre-treated with compound for 30 min followed by inoculation on left side of Nicotiana tabacum leaves assessed as virus inactivation effect measured 3 to 4 days post viral infection; type: functional, organism-based; summary of the method: as §1
[6] = system: Tobacco mosaic virus; assay: Antiviral activity against Tobacco mosaic virus (TMV) inoculated on 500 ug/mL compound smeared Nicotiana tabacum leaves assessed as protective effect against viral infection measured 3 to 4 days post viral infection; type: functional
Summary of the method: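 Half-leaf assay on same-age N. tabacum leaves. The compound solution is applied to the left half and solvent to the right half as control. After 12 h, leaves dusted with silicon carbide are brush-inoculated with purified TMV (6 × 10^-3 mg/mL) and then rinsed with water. Local lesions are counted 3-4 days later. Inhibition % = (control lesions − treated lesions)/control lesions × 100. Three repetitions.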

[7] = system: Tobacco mosaic virus; assay: Antiviral activity against Tobacco mosaic virus (TMV) inoculated on whole Nicotiana tabacum leaves followed by smearing with 500 ug/mL compound solution on left side of leaves assessed as viral infection curative effect measured 3 to 4 days post viral infection; type: functional
Summary of the method: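 Whole same-age N. tabacum leaves are brush-inoculated with purified TMV (6 × 10^-3 mg/mL), washed with water and dried. The compound solution is then applied to the left half and solvent to the right half as control. Local lesions are counted 3-4 days after inoculation. Inhibition % is calculated from average lesion counts, control versus treated. Three repetitions.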

[8] = system: Tobacco mosaic virus; assay: Antiviral activity against Tobacco mosaic virus (TMV) pre-treated with 250 ug/mL compound for 30 min followed by inoculation on left side of Nicotiana tabacum leaves assessed as virus inactivation effect measured 3 to 4 days post viral infection; type: functional; summary of the method: as §1

SMILES	Activity [1]	Activity [2]	Activity [3]	Activity [4]	EC50 [5]	Activity [6]	Activity [7]	Activity [8]
CCOP(=O)(OCC)C(N/C(SC)=C(/C#N)C(N)=O)c1ccccc1F (stereo not given)	70.7%	26.9%	46.2%	35.8%	151 µg/mL (≈ 376 µM)	42.8%	25.4%	49%
CCOP(=O)(OCC)C(N/C(SC)=C(/C#N)C(=O)NCc1ccccc1)c1ccccc1 (stereo not given)	51.9%	–	–	–	–	55.1%	55%	–
CCCOP(=O)(OCCC)C(N/C(SC)=C(/C#N)C(=O)NCc1ccccc1)c1ccccc1 (stereo not given)	50%	–	–	–	–	42.4%	53.8%	–
CS/C(NC(c1ccccc1)P(=O)(OC(C)C)OC(C)C)=C(\C#N)C(=O)NCc1ccccc1 (stereo not given)	51.5%	–	–	–	–	39%	52.9%	–
CCCCOP(=O)(OCCCC)C(N/C(SC)=C(/C#N)C(=O)NCc1ccccc1)c1ccccc1 (stereo not given)	11%	–	–	–	–	45%	28.4%	–
CCOP(=O)(OCC)C(N/C(SC)=C(/C#N)C(=O)NCc1ccccc1)c1ccccc1F (stereo not given)	73.4%	29%	48.9%	41.2%	128 µg/mL (≈ 260 µM)	47.7%	49.9%	58.9%
CCOP(=O)(OCC)C(N/C(SC)=C(/C#N)C(=O)OC)c1ccccc1 (stereo not given)	64.1%	–	–	–	–	29.6%	56.7%	–
CCCOP(=O)(OCCC)C(N/C(SC)=C(/C#N)C(=O)OC)c1ccccc1 (stereo not given)	47.1%	–	–	–	–	44.4%	37.7%	–
COC(=O)/C(C#N)=C(\NC(c1ccccc1)P(=O)(OC(C)C)OC(C)C)SC (stereo not given)	45.7%	–	–	–	–	40.8%	43.3%	–
CCCCOP(=O)(OCCCC)C(N/C(SC)=C(/C#N)C(=O)OC)c1ccccc1 (stereo not given)	92.8%	37.6%	66.9%	53.7%	55.5 µg/mL (≈ 122 µM)	55.9%	60.2%	70.2%
CCOP(=O)(OCC)C(N/C(SC)=C(/C#N)C(=O)OC)c1ccccc1F (stereo not given)	92.1%	40.8%	60.6%	52.5%	55.3 µg/mL (≈ 133 µM)	44%	58.4%	69.7%
CCCOP(=O)(OCCC)C(N/C(SC)=C(/C#N)C(=O)OCC)c1ccccc1 (stereo not given)	71%	20.9%	47.9%	33.1%	159 µg/mL (≈ 361 µM)	41.6%	50.5%	50.1%
CCOC(=O)/C(C#N)=C(\NC(c1ccccc1)P(=O)(OC(C)C)OC(C)C)SC (stereo not given)	37.8%	–	–	–	–	37.6%	42.8%	–
CCCCOP(=O)(OCCCC)C(N/C(SC)=C(/C#N)C(=O)OCC)c1ccccc1 (stereo not given)	84%	42.6%	51.6%	48.5%	62.6 µg/mL (≈ 134 µM)	56.5%	55.8%	65.7%
CCOC(=O)/C(C#N)=C(\NC(c1ccccc1F)P(=O)(OCC)OCC)SC (stereo not given)	74.1%	30.7%	50.1%	39.1%	118 µg/mL (≈ 275 µM)	48.3%	50.7%	64.1%
CCOCCOC(=O)/C(C#N)=C(\NC(c1ccccc1)P(=O)(OCC)OCC)SC (stereo not given)	46.8%	–	–	–	–	41.2%	55.2%	–
CCCOP(=O)(OCCC)C(N/C(SC)=C(/C#N)C(=O)OCCOCC)c1ccccc1 (stereo not given)	51.5%	–	–	–	–	43.1%	43.2%	–
CCOCCOC(=O)/C(C#N)=C(\NC(c1ccccc1)P(=O)(OC(C)C)OC(C)C)SC (stereo not given)	55.9%	–	–	–	–	38.4%	35.1%	–
CCCCOP(=O)(OCCCC)C(N/C(SC)=C(/C#N)C(=O)OCCOCC)c1ccccc1 (stereo not given)	80.6%	27.8%	53.8%	42.8%	87.9 µg/mL (≈ 171 µM)	44.4%	51.8%	62%
CCOCCOC(=O)/C(C#N)=C(\NC(c1ccccc1F)P(=O)(OCC)OCC)SC (stereo not given)	70%	20.8%	44.2%	34.4%	167 µg/mL (≈ 353 µM)	48.3%	52.7%	48.8%
CCOP(=O)(OCC)C(N/C(SC)=C(/C#N)C(N)=O)c1ccccc1 (stereo not given)	60.8%	–	–	–	–	55.6%	54.4%	–
CCCOP(=O)(OCCC)C(N/C(SC)=C(/C#N)C(N)=O)c1ccccc1 (stereo not given)	63%	–	–	–	–	45.8%	53.9%	–
CS/C(NC(c1ccccc1)P(=O)(OC(C)C)OC(C)C)=C(\C#N)C(N)=O (stereo not given)	5.7%	–	–	–	–	54.4%	28.8%	–
CCCCOP(=O)(OCCCC)C(N/C(SC)=C(/C#N)C(N)=O)c1ccccc1 (stereo not given)	9.6%	–	–	–	–	40.2%	25.4%	–
CNCC(=O)N[C@@H](CO)C(=O)N[C@H]1[C@H](O)[C@@H](O)[C@H](n2ccc(N)nc2=O)O[C@@H]1C(N)=O [NINGNANMYCIN]	99.5%	42.1%	70%	60.1%	50.9 µg/mL (≈ 115 µM)	59.9%	55.8%	80%
